Legend:
Rattus norvegicus [1] = test: Antiarthritis activity in collagen-induced Lewis rat arthritis model assessed as reduction of periosteal bone width administered bid through oral gavage for 7 days measured every day started on day 9 and continuing through day 16 of compound dosing; assay type: functional
In short: (§1)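 Female Lewis rats with established collagen-induced arthritis dosed orally by gavage twice daily for 7 days (study days 10–16) with vehicle, 0.34, 1.07, 4.6 or 10 mg/kg, or dexamethasone 0.03 mg/kg; right and left ankle diameters by caliper daily, days 9–16; ankle and knee sections graded 0–5 per histopathology parameter; p < 0.05 versus arthritis + vehicle.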

[2] = AUCinfinity in Lewis rat at 1 mg/kg, iv administered via infusion over 30 mins or at 5 mg/kg, po administered via gavage by LC/MS/MS analysis; assay type: ADME, organism-based; details: in vivo
In short: (§2)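 Female Lewis rats, n=3 per route; 30-min iv infusion at 1 mg/kg and oral dose at 5 mg/kg, both in 30% PEG 400/70% water; plasma concentration-time profiles sampled to 24 h; values as mean ± SD.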

[3] = Oral bioavailability in Lewis rat at 5 mg/kg administered through gavage measured after 24 hrs by LC/MS/MS analysis; assay type: ADME, organism-based; details: in vivo; in short: as §2
[4] = Volume of distribution at steady state in Lewis rat at 1 mg/kg, iv administered via infusion over 30 mins measured after 24 hrs by LC/MS/MS analysis; assay type: ADME, organism-based; details: in vivo, read-out: Vdss; in short: as §2
Rattus norvegicus [5] = test: Antiarthritis activity in collagen-induced Lewis rat arthritis model assessed as reduction in ankle swelling administered bid through oral gavage for 7 days measured every day started on day 9 and continuing through day 16 of compound dosing; assay type: functional, organism-based; in short: as §1
[6] = Tmax in Lewis rat at 1 mg/kg, iv administered via infusion over 30 mins or at 5 mg/kg, po administered via gavage by LC/MS/MS analysis; assay type: ADME, organism-based; details: in vivo; in short: as §2
Rattus norvegicus [7] = test: Antiarthritis activity in collagen-induced Lewis rat arthritis model assessed as reduction in ankle inflammation at 1.07 mg/kg administered bid through oral gavage for 7 days measured every day started on day 9 and continuing through day 16 of compound dosing relative to vehicle-treated control; assay type: functional; in short: as §1
Rattus norvegicus [8] = species on record: Rattus norvegicus; test: (§3) Inhibition of PI3Kdelta in rat B-cells assessed as reduction in anti IgD-mediated cell activation after 18 to 24 hrs by flow cytometric analysis
In short: (§4)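 Rat whole blood, ex vivo; B-cell activation stimulated by anti-IgD (BCR); EC50 and EC90 derived from inhibition of activation.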

[9] = as §3; in short: as §4
Rattus norvegicus [10] = test: In vivo inhibition of PI3Kdelta in collagen-induced Lewis rat arthritis model at 1.07 mg/kg administered bid through oral gavage at 2 to 12 hrs on 3rd and 7th day of compound dosing; assay type: functional
In short: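 CIA Lewis rats dosed orally twice daily; plasma drug levels measured in blood samples taken at set times post-dose on days 3 and 7; trough PI3Kδ inhibition estimated from EC50/EC90 of the rat whole-blood ex vivo BCR-induced B-cell activation assay.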

[11] = target: T1, Phosphatidylinositol 4,5-bisphosphate 3-kinase catalytic subunit delta isoform (Homo sapiens, UniProt O00329); test: Inhibition of PI3Kdelta in human whole blood assessed as basophil degranulation by measuring CD63 surface expression on CCR3 positive cells after 60 mins by flow cytometric analysis; assay type: tissue-based
T1 sequence (O00329 whole entry): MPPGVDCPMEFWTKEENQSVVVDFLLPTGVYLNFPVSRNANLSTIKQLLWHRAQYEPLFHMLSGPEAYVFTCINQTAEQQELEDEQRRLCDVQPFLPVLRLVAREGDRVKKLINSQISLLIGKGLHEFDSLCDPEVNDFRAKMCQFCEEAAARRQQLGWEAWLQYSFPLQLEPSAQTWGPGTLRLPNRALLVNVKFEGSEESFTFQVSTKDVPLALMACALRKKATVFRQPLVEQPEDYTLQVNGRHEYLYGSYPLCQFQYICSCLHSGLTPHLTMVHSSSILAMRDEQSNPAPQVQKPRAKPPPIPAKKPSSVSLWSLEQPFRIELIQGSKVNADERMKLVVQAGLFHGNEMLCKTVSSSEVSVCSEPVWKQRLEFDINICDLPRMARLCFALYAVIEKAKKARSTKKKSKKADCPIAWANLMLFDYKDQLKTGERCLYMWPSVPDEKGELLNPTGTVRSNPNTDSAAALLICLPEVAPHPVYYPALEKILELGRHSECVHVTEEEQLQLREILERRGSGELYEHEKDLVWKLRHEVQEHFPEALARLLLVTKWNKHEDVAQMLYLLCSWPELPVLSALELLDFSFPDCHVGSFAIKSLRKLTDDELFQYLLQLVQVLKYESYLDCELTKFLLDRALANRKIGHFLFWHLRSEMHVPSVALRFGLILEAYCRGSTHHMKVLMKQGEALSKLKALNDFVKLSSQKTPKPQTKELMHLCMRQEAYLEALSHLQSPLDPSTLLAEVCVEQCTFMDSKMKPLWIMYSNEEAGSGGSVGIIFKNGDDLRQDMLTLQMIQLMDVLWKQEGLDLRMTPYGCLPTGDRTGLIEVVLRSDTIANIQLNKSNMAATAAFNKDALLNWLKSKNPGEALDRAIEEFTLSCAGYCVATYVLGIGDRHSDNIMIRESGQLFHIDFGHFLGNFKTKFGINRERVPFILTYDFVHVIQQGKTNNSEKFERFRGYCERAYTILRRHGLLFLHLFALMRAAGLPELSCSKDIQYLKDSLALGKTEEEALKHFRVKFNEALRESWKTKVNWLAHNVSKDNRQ

[12] = Half life in Lewis rat at 5 mg/kg, po administered through gavage measured after 24 hrs by LC/MS/MS analysis; assay type: ADME, organism-based; details: in vivo
Rattus norvegicus [13] = test: Antiarthritis activity in collagen-induced Lewis rat arthritis model assessed as reduction of bone resorption administered bid through oral gavage for 7 days measured every day started on day 9 and continuing through day 16 of compound dosing; assay type: functional; in short: as §1
Rattus norvegicus [14] = test: Antiarthritis activity in collagen-induced Lewis rat arthritis model assessed as reduction of bone resorption at 1.07 mg/kg administered bid through oral gavage for 7 days measured every day started on day 9 and continuing through day 16 of compound dosing relative to vehicle-treated control; assay type: functional; parameters: scale not given: the % may be the effect or the level left; in short: as §1
Hepatocyte = test: Clearance in rat hepatocytes at 1 uM by LC/MS/MS analysis; assay type: ADME, cell-based
[15] = Ratio of drug level in blood to plasma in beagle dog; assay type: ADME, cell-free, Canis lupus familiaris; details: blood and plasma
Rattus norvegicus [16] = test: Antiarthritis activity in collagen-induced Lewis rat arthritis model assessed as reduction in ankle inflammation administered bid through oral gavage for 7 days measured every day started on day 9 and continuing through day 16 of compound dosing; assay type: functional; in short: as §1
[17] = Half life in beagle dog at 5 mg/kg, po administered through gavage measured after 24 hrs by LC/MS/MS analysis; assay type: ADME, organism-based, Canis lupus familiaris; details: in vivo
Homo sapiens = species on record: Homo sapiens; test: Selectivity ratio of IC50 for human full length PI3Kalpha catalytic subunit/p85alpha to IC50 for human full length PI3Kdelta catalytic subunit/p85alpha
In short: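 Ratio calculated from the isoform-specific PI3K IC50 values, with enzyme assays run in quadruplicate.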

[18] = Clearance in dog hepatocytes at 1 uM by LC/MS/MS analysis; assay type: ADME, cell-based, Canis lupus familiaris, Hepatocyte
Rattus norvegicus [19] = test: Antiarthritis activity in collagen-induced Lewis rat arthritis model assessed as reduction in cartilage damage at 1.07 mg/kg administered bid through oral gavage for 7 days measured every day started on day 9 and continuing through day 16 of compound dosing relative to vehicle-treated control; assay type: functional; parameters: scale not given: the % may be the effect or the level left; in short: as §1

Q: Which results are given for `C[C@H](Nc1nc(N)nc(N)c1C#N)c1nc2cccc(F)c2c(=O)n1-c1cc(F)cc(F)c1`?
A: ED50 (Rattus norvegicus [1]): 1.5 mg/kg; AUC(0-inf) [2]: 17 µM·h; bioavailability [3]: 106%; Vd [4]: 2.6 L/kg; Activity (Rattus norvegicus [5]): Dose-dependent effect; Tmax [6]: 1 h; inhibition in vivo at 1.07 mg/kg (Rattus norvegicus [7]): 45%; EC90 (Rattus norvegicus [8]): 100 nM; EC50 [9]: 11 nM; inhibition in vivo at 1.07 mg/kg (Rattus norvegicus [10]): 50%; EC50 [11]: 1 nM; half-life [12]: 3.2 h; ED50 (Rattus norvegicus [13]): 1.5 mg/kg; Activity (Rattus norvegicus [14]): 63%; CLH (Hepatocyte): 23.3 mL/min/kg; blood plasma ratio [15]: 2.6; ED50 (Rattus norvegicus [16]): 1.5 mg/kg; half-life [17]: 2.17 h; Ratio IC50 (Homo sapiens): 1900; CLH [18]: 4.17 mL/min/kg; Activity (Rattus norvegicus [19]): 50%

From ChEMBL document CHEMBL3804828, “2,4,6-Triaminopyrimidine as a Novel Hinge Binder in a Series of PI3Kδ Selective Inhibitors” (J Med Chem, 2016)
